Results as given in ChEMBL document CHEMBL3352202 (J Med Chem, 2014).

Legend:
[1] = Antiproliferative activity against human PC3 cells after 96 hrs by SRB assay; type: functional, cell-based; details: PC-3, 96 h
How it was run: (§1)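 Prostate cancer lines were exposed to compound for 96 h, with cell growth read by sulforhodamine B staining. Results are IC50 ± SEM.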

[2] = Antiproliferative activity against mouse B16-F1 cells after 96 hrs by SRB assay; type: functional, cell-based; details: B16-F1, 96 h
[3] = Antiproliferative activity against human PPC1 cells after 96 hrs by SRB assay; type: functional, cell-based; details: PPC-1, 96 h; how it was run: as §1
DU-145 = experiment: Antiproliferative activity against human DU145 cells after 96 hrs by SRB assay; type: functional, cell-based; details: DU-145, 96 h; how it was run: as §1
LNCaP = experiment: Antiproliferative activity against human LNCAP cells after 96 hrs by SRB assay; type: functional, cell-based; how it was run: as §1
Tubulin (Bos taurus) [4] = target: T1, Tubulin (Bos taurus) (UniProt Q6B856+Q862L2+Q862F3); experiment: Inhibition of bovine brain tubulin polymerization at 10 uM for 20 mins by spectrophotometry
How it was run: (§2)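 Bovine brain tubulin (0.4 mg, >97% pure) in general tubulin buffer pH 6.9 (80 mM PIPES, 2.0 mM MgCl2, 0.5 mM EGTA, 1 mM GTP) with compound at 5 or 10 μM, 37 °C. A340 was read each minute for 20 min, and percent inhibition was taken relative to vehicle.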

A-375 = experiment: Antiproliferative activity against human A375 cells after 96 hrs by SRB assay; type: functional, cell-based; details: A-375, 96 h
Tubulin (Bos taurus) [5] = target: T1, Tubulin (Bos taurus); experiment: Inhibition of bovine brain tubulin polymerization at 5 uM for 20 mins by spectrophotometry; how it was run: as §2
Liver microsome [6] = experiment: Half life in rat liver microsomes at 0.5 uM by LC-MS/MS analysis
Liver microsome [7] = experiment: Half life in human liver microsomes at 0.5 uM by LC-MS/MS analysis
Liver = experiment: Half life in mouse liver microsomes at 0.5 uM by LC-MS/MS analysis

Compound	IC50 [1]	IC50 [2]	IC50 [3]	IC50 (DU-145)	IC50 (LNCaP)	inhibition (Tubulin (Bos taurus) [4])	IC50 (A-375)	inhibition (Tubulin (Bos taurus) [5])	t1/2 (Liver microsome [6])	t1/2 (Liver microsome [7])	t1/2 (Liver)
COc1cc(C(=O)c2csc(-c3ccccc3)n2)cc(OC)c1OC	0.021 µM	0.055 µM	0.043 µM								
COc1cc(-c2cccc3[nH]c(-c4ccc5[nH]ccc5c4)nc23)cc(OC)c1OC	0.022 µM		0.02 µM	0.057 µM	0.028 µM	60%	0.025 µM	30%			
COCOc1c(OC)cc(C(=O)c2csc(-c3ccccc3)n2)cc1OC	0.017 µM	0.019 µM	0.022 µM	0.112 µM	0.031 µM		0.02 µM		9.7 min	7.8 min	4 min
COc1cc(C(=O)c2csc(-c3ccccc3)n2)cc(OC)c1OCCN1C(=O)c2ccccc2C1=O	> 10 µM	1.3 µM	0.6 µM	0.6 µM	1.4 µM		3.1 µM				
COc1cc(C(=O)c2csc(-c3ccccc3)n2)cc(OC)c1OC(=O)C(F)(F)F	> 10 µM	8.9 µM	> 10 µM	> 10 µM	> 10 µM		22.2 µM				
COc1cc(-c2cccc3[nH]c(-c4ccccc4)nc23)cc(OC)c1OC	2.4 µM		2.1 µM	7.8 µM	2.1 µM						
COc1cc(-c2nccc3[nH]c(-c4ccc5[nH]ccc5c4)nc23)cc(OC)c1OC	0.006 µM		0.042 µM		0.005 µM	81%	0.005 µM	33%	30.4 min	45.3 min	19.7 min
COc1cc(C(=O)c2csc(Nc3ccc4[nH]ccc4c3)n2)cc(OC)c1OC	0.012 µM	0.084 µM	0.015 µM	0.024 µM	0.013 µM		0.025 µM				
COc1cc(-c2cccc3[nH]c(-c4c[nH]c5ccccc45)nc23)cc(OC)c1OC	0.9 µM		1.3 µM	4.2 µM	0.8 µM		0.6 µM				
COc1cc(C(=O)c2csc(Nc3ccccc3)n2)cc(OC)c1OC	0.021 µM	0.065 µM	0.043 µM	0.071 µM	0.028 µM		0.028 µM				
COc1cc(C(=O)c2csc(-c3ccccc3)n2)cc(OC)c1OCCN	0.158 µM	0.142 µM	0.184 µM	0.464 µM	0.117 µM		0.527 µM				
COc1cc(C(=O)c2c[nH]c(Nc3ccccc3)n2)cc(OC)c1OC	> 30 µM	> 30 µM	> 30 µM	> 30 µM	> 30 µM		> 30 µM				
COc1cc(-c2cccc3[nH]c(-c4n[nH]c5ccccc45)nc23)cc(OC)c1OC	0.8 µM		1 µM	4 µM	1.6 µM		1.1 µM				
COc1cc(C(=O)c2csc(-c3ccccc3)n2)cc(OC)c1OCc1ccccc1	> 10 µM	10.6 µM	> 10 µM	> 10 µM	> 10 µM		> 10 µM				
COc1cc(C(=O)c2csc(-c3ccccc3)n2)cc(OC)c1OC(=O)CCl	> 10 µM	3.2 µM	> 10 µM	> 10 µM	> 10 µM		10.8 µM				
